From publication PMC3483449 (FEBS letters, 2012)

T1: mouse AA3 (Mus musculus, UniProt Q91XE4)
T1 sequence (Q91XE4 1-318): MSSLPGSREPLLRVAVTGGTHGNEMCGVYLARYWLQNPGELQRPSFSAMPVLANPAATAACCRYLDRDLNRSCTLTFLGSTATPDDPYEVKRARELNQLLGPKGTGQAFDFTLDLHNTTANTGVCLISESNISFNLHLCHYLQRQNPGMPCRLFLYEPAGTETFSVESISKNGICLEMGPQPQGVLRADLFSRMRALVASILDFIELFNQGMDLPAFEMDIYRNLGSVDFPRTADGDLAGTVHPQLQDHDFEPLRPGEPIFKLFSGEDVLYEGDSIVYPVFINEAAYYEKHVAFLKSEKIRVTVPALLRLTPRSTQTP

T2: mouse aminoacylase 3 (mouse, UniProt Q91XE4 1-318)
T2 sequence (looked up): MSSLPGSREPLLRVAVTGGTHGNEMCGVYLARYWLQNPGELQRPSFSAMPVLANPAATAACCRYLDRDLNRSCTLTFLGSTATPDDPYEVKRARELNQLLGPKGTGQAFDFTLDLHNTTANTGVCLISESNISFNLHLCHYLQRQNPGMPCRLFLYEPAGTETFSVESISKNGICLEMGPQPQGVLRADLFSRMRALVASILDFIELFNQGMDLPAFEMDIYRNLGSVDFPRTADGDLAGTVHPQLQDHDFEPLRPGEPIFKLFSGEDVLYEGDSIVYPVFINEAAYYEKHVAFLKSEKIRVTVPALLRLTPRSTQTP


What was measured:
[1] = molecular target: T1, mouse AA3; experiment: Peptide cleavage catalyzed by AA3; assay type: biochemical; conditions: 3 μM AA3, 1 mM peptide or 0.1 mM HCVCP, 50 mM Tris-HCl pH 7.5, 1 mM CoCl2, 18 h, 37°C; LC-MS
Procedure, shortened: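 Recombinant mouse AA3 (N-terminal Strep(II) tag, expressed in E. coli, Streptactin-purified) was incubated with N-acetylated or free peptides, or with His-tagged HCV core aa 1–177 (genotype 1). Aliquots were diluted in water to 50 μM peptide, then run by reverse-phase HPLC (0.1% formic acid, 0–100% acetonitrile over 60 min) with UV and triple-quadrupole ESI-MS detection (m/z 300–2000). Cleavage sites were assigned from fragment masses.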

[2] = molecular target: T1, mouse AA3; experiment: Inhibition of Co2+-dependent endopeptidase activity of AA3; assay type: biochemical; conditions: 1 mg/ml Pefabloc SC
Procedure, shortened: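 Cleavage reaction with N-terminally Strep(II)-tagged mouse AA3 (E. coli-expressed, Streptactin-purified): 3 µM enzyme plus 1 mM peptide or 0.1 mM His-tagged HCV core protein (aa 1–177) in 50 mM Tris-HCl pH 7.5 with 1 mM CoCl2, incubated 18 h at 37°C. Products were diluted to 50 µM peptide, then analysed by reverse-phase HPLC with UV and on-line ionspray triple-quadrupole MS. Cleavage sites were assigned from masses.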

[3] = molecular target: T2, mouse aminoacylase 3; experiment: SPR

Molecule | Hydrolysis (cleavage) by AA3 [1] | other results
insulin B chain: standard protease substrate | not hydrolyzed | 
Cl.NCCc1ccc(S(=O)(=O)F)cc1 [Pefabloc SC] |  | Inhibition of Co2+-dependent endopeptidase activity of AA3 [2]: ~ 50%
casein | not hydrolyzed | 
STLPKPQRKTKRNTIRRPQDVKFPGG [HCVCP-long peptide (aa. 2-27)] |  | Kd [3]: 142 ± 11 µM
